Shown are actives, neighbours in structure and some others; about 1.5% of the full set was active somewhere.
Runt-SMMHC FRET = inhibitors of RUNX1 Runt–CBFb-SMMHC binding, primary screen, biochemical, FRET, Cerulean-Runt, Venus-CBFb-SMMHC, uHTS; AID 1434, 2008; 0.74% of 220,000 active; Runt-related transcription factor 1 (Homo sapiens) + Core-binding factor subunit beta …; Cerulean-Runt/Venus-CBFb-SMMHC FRET ratio 530/480, 1 h; inhibition, % at 20 µM;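 active = mean inhibition across duplicate retests at 20 µM reaching about 50%, limit read from the data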;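 also: 0% = DMSO wells and 100% = wells with excess untagged CBFb-SMMHC; inhibitors lower the FRET ratio by blocking Runt binding to CBFb-SMMHC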
Hck Nef HTS = inhibitors of Nef-activated human Hck kinase, primary screen, biochemical, Z-Lyte FRET, 384-well, Hck-YEEI | Recombinant Hck-YEEI plus Nef, Z-Lyte FRET kinase assay | inhibition, % at 20 µM | 0.68% of 220,000 active;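 active = Hck-Nef kinase inhibition above about 50%, limit read from the data; inactive = inhibition below that limit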;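 also: 0% = DMSO with Hck plus Nef and 100% = Hck alone without Nef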
Target sequence (P08631 whole entry, looked up): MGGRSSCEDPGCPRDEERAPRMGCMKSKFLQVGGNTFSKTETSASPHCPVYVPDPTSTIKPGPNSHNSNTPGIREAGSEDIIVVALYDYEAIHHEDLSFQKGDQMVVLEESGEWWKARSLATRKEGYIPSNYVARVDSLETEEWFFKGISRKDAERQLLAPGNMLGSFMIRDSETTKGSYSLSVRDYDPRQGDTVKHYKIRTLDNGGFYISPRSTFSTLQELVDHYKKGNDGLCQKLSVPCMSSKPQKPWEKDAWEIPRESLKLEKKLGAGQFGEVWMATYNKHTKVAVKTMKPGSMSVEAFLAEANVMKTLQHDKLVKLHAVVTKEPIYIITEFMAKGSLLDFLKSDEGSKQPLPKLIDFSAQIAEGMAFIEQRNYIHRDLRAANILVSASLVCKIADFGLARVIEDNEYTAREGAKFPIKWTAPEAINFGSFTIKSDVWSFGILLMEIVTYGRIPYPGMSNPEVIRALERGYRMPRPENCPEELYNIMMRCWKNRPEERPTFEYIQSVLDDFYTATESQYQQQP
CaV13 ICDI inh = Disruptors of the CACNA1D IQ motif to Ca2+-dependent inactivation inhibitor domain association, primary screening, Förster resonance energy transfer in intact living … | HEK cells, CFP/YFP FRET ICDI-IQ, plate reader, 10 min; percent FRET-ratio fall versus neutral wells | inhibition, % at 12.3 µM | 0.098% of 340,000 active | AID 743397;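 active = mean replicate inhibition of at least 30% and at least 1% of replicates passing that level; inconclusive = only one of the two criteria is met; inactive = neither criterion is met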;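 also: 0% = median of the neutral control wells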
RanGTP-Impb inh = inhibitors of RanGTP-importin-beta interaction, primary screen, biochemical, FRET, CFP-Ran, YFP-importin-beta, homogeneous; cell-free CFP-Ran/YFP-importin-beta FRET ratio; inhibition, % (no concentration beside the values); 1.1% of 300,000 active;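 active = more than half of the replicate wells show a fall in the fluorescence ratio signal beyond about 16%, limit read from the data, passing the limit was not always enough; inconclusive = exactly half of the replicate wells pass the set limit; inactive = fewer than half of replicates pass the limit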;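 also: 0% = DMSO wells and 100% = Ran loaded with GDP instead of GTP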
Runt-CBFb FRET = inhibitors of RUNX1 Runt–CBFb binding, primary screen, biochemical, FRET, Cerulean-Runt, Venus-CBFb, uHTS; Runt-related transcription factor 1 (Homo sapiens) + Core-binding factor subunit beta …; 0.46% of 220,000 active; inhibition, % at 20 µM; Cerulean-Runt/Venus-CBFb FRET ratio 530/480, 1 h; AID 1496, 2009;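 active = inhibition over about 50% at 20 µM in the single-dose screen, limit read from the data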;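 also: 0% = DMSO wells and 100% = excess unlabeled CBFb competitor control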
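test system = Cerulean-tagged RUNX1 Runt domain (FRET donor) fusion protein | reagent = Venus-CBFb binding partner, 100 nM | incubation = protein complex preformed 1 h, compound exposure 1 h, room temperature, dark | detection = FRET fluorescence | read-out basis = loss of energy transfer signal | controls = 5 µM unlabeled CBFb as full-inhibition high control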
YIC FRET counter = YIC intramolecular FRET probe signal interference, dose response, counter-screen for RanGTP-importin-beta inhibitor project, biochemical, fluorescence FRET. shares compounds with RanGTP-Impb inh. Purified YIC probe, intramolecular FRET ratio YFP/CFP. IC50, µM. 40% of 1,000 active. AID 435026, 2010;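 active = fitted half-maximal inhibitory concentration no more than tenfold above the top dose tested; inconclusive = flat fit with 30 to 70% activity, or poor fit; inactive = half-maximal concentration beyond tenfold above the top dose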
* marks the source's active call; other numbers are inactive results; ? = inconclusive; . = no result given.

SMILES	Runt-SMMHC FRET	Hck Nef HTS	CaV13 ICDI inh	RanGTP-Impb inh	Runt-CBFb FRET	YIC FRET counter
Cc1ccc(-c2c(C(=O)N/N=C/c3ccc4c(c3)OCO4)nnn2-c2nonc2N)cc1	.	.	-7	23*	.	>50
CCOC(=O)C1=C(N)OC2=C(C(=O)CCC2)C1c1sccc1C (stereo unspecified)	-3	2	-2	23*	-2	>50
Cc1ccc(/C=C2/C(=O)c3ccc(C(=O)O)cc3C2=O)o1	19	41	-19	19*	32	>50
Cc1ccc(Cl)cc1-n1c(=O)cc(N2CC(C)OC(C)C2)[nH]c1=O (stereo unspecified)	-6	5	-4	56*	0	>50
O=C1CCCC(O)=C1Sc1cc(Cl)c(Cl)cc1Cl	.	.	-5	-3	.	.
COc1ccc2nc(SCC(=O)NC3CC3)c(C#N)cc2c1	.	.	-6	?	.	.
N#CC1=C(N)OC2=C(C(=O)CCC2)C1c1cccs1 (stereo unspecified)	1	28	-7	3	1	.
CC(C)N=c1scc(-c2ccco2)n1/N=C/c1ccc(O)c(O)c1	9	1	-10	.	22	.
N#Cc1cc2cc3c(cc2nc1N1CCOCC1)OCO3	109*	10	6	39*	97*	9*
Cc1cc(S(=O)(=O)N2CCN(c3c(C)cccc3C)CC2)ccc1F	-5	-1	-2	22*	1	>50
Cc1ccc(-n2c(=O)c(C#N)cc3c(=O)n4ccccc4nc32)cc1	60*	94*	-3	44*	19	0.72*
CN(C)c1nc(-c2ccccc2)cc(C(F)(F)F)c1C#N	95*	11	.	29*	38	10*
CC1=Nc2ccccc2/C1=C\c1nc(-c2ccc(F)cc2)oc1O	-3	2	-9	22*	-18	>26
COC(=O)COc1ccc2c(c1)O/C(=C\c1ccco1)C2=O	.	.	-4	18*	.	29*
CCOC(=O)c1sc(NC(=O)Nc2ccc(F)cc2)nc1C	2	0	-5	18*	1	>50
O=C(NCCCN1CCOCC1)c1cc(Cl)ccc1Cl	.	.	-5	-4	.	.
COCCNC(=S)N1CCCN(c2nc3cc(C)ccc3cc2C#N)CC1	.	.	-1	18*	.	31*
CCc1ccccc1N(CC(=O)NCc1ccco1)C(=O)CCC(=O)Nc1nccs1	.	.	-5	22*	.	>50
COc1ccc(C2C(C#N)=C(N)Oc3cc4c(cc32)OCO4)cc1 (stereo unspecified)	10	4	.	25*	13	>50
Cn1c(COc2ccccc2)nnc1SCCSc1nnc(COc2ccccc2)n1C	2	3	-5	-1	-2	.
C[C@@H]1CN([C@@H](C)CO)C(=O)c2cc(NS(C)(=O)=O)ccc2O[C@@H](C)CCCCO[C@H]1CN(C)C(=O)Cc1ccccc1	.	.	.	.	.	>50
CC(C)Cn1c(SCC(=O)N2CC(=O)Nc3ccccc32)nc2ccccc21	0	-64	-1	3	0	.
Cc1ccc(S(=O)(=O)N2CCOCC2)cc1NC(=O)COC(=O)c1cccc(Cl)c1Cl	.	.	-2	.	.	.
COc1ccc(N(C)S(=O)(=O)c2ccc3c(c2)CCC(=O)N3)cc1	3	-1	-8	-2	-1	.
COc1cc(C2C(C#N)=C(N)N(Nc3ccccc3)C3=C2C(=O)CC(C)(C)C3)ccc1OCc1ccccc1 (stereo unspecified)	32	5	.	5	18	.
CC#CC(=O)N1CCC(C(=O)Nc2ccc(Oc3ccccc3)nc2)CC1	.	.	-10	18*	.	>50
